Columns and labels:
Adenosine receptor A1 [1] = target: T1, Adenosine receptor A1 (Homo sapiens, UniProt P30542); test: Binding affinity against adenosine A1 receptor in human cortical membranes using [3H]CHA as radioligand; type: cell membranes
T1 sequence (P30542 whole entry): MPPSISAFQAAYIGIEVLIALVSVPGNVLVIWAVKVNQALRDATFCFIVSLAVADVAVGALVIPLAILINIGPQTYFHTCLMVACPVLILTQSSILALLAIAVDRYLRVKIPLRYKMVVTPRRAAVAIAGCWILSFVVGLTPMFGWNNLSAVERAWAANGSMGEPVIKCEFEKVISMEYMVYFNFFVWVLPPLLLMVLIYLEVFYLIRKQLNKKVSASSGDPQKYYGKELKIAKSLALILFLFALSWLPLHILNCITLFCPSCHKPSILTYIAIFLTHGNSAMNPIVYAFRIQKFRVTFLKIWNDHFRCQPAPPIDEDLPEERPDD

Adenosine receptor A1 [2] = target: T1, Adenosine receptor A1; test: Displacement of [3H]DPCPX from adenosine A1 receptor in human brain cortical membranes; type: cell membranes
Procedure, shortened: (§1)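 Cortical membranes (0.05–0.1 mg protein) incubated in triplicate at 25 °C for 120 min with about 0.5 nM [3H]-DPCPX (89 Ci/mmol). Buffer: 50 mM Tris/HCl pH 7.7, 1 mM EDTA, 2 mM MgCl2. Nonspecific binding with 10 μM (R)-PIA; GF/C filtration.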

Adenosine receptor A1 [3] = target: T2, Adenosine receptor A1 (Bos taurus, UniProt P28190); test: Displacement of [3H]DPCPX from adenosine A1 receptor in bovine brain cortical membranes; type: cell membranes; procedure, shortened: as §1
T2 sequence (P28190 whole entry): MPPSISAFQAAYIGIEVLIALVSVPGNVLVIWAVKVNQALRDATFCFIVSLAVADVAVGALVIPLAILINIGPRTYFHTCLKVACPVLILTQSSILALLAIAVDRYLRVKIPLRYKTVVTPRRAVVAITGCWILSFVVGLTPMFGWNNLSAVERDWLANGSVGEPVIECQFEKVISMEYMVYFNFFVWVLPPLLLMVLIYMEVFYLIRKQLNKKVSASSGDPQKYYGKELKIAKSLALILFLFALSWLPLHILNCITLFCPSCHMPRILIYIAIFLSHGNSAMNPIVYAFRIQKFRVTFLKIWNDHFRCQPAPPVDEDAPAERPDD

[4] = Ratio of binding affinity against bovine adenosine A1 to that of A2 receptor
Adenosine receptor A1 [5] = target: T2, Adenosine receptor A1; test: Binding affinity against adenosine A1 receptor in bovine cortical membranes using [3H]CHA as radioligand; type: cell membranes
Procedure, shortened: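 Bovine cortical membranes; [3H]-CHA at 39 Ci/mmol. Compounds dissolved in DMSO, with solvent blanks run. At least six concentrations spanning 3 orders of magnitude.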

[6] = target: Adenosine receptor A2a (Bos taurus); test: Binding affinity against adenosine A2 receptor in bovine striatal membranes using [3H]-CGS-21,680 as radioligand
Adenosine receptor A2a = Adenosine receptor A2a (Homo sapiens, UniProt P29274); test: Binding affinity against adenosine A2 receptor in human striatal membranes using [3H]CGS-21680 as radioligand; type: cell membranes, Striatum, Membrane
Chain of Adenosine receptor A2a (P29274 whole entry): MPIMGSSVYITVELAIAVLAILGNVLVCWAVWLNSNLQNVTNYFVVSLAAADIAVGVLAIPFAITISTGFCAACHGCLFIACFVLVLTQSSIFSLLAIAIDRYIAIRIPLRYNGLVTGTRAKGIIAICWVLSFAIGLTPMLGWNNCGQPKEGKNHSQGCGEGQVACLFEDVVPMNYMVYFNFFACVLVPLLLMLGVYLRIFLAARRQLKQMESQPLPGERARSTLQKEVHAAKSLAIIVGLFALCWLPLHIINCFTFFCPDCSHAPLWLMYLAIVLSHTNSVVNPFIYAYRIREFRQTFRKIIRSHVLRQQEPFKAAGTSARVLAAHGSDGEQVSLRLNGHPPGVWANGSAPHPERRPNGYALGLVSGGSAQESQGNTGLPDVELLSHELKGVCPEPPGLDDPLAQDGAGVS

Cc1ccc2c(Oc3ccccc3)cc(-c3ccccc3)nc2n1
Ki (Adenosine receptor A1 [1]): 8800 nM

Oc1cc(-c2ccccc2)nc2nc(Br)ccc12
Ki (Adenosine receptor A1 [2]): 336 nM
Ki (Adenosine receptor A1 [3]): 1.6 nM
Ki (Adenosine receptor A1 [1]): 360 nM

Cc1ccc2c(Cl)cc(-c3ccccc3)nc2n1
Ratio [4]: > 10
Ki (Adenosine receptor A1 [1]): > 10000 nM

CC(=O)Nc1ccc(-c2cc(O)c3ccc(C)nc3n2)cc1
Ki (Adenosine receptor A1 [2]): 1460 nM
Ki (Adenosine receptor A1 [3]): 1.67 nM
Ki (Adenosine receptor A1 [5]): 1 nM
Ki (Adenosine receptor A1 [1]): 2000 nM

Cc1ccc2c(O)cc(-c3ccc(F)cc3)nc2n1
Ki (Adenosine receptor A1 [1]): 3900 nM

Cc1ccc2c(O)cc(-c3cccc(N)c3)nc2n1
Ki (Adenosine receptor A1 [1]): 4000 nM

COc1cc(-c2ccccc2)nc2nc(C)ccc12
Ki (Adenosine receptor A1 [1]): > 10000 nM

Cc1ccc2ccc(-c3ccccc3)nc2n1
Ki (Adenosine receptor A1 [1]): > 10000 nM

Oc1cc(-c2ccccc2)nc2nc(N3CCNCC3)ccc12
Ki [6]: > 10 µM
Ki (Adenosine receptor A1 [5]): > 10000 nM
Ki (Adenosine receptor A1 [1]): > 10000 nM
Ki (Adenosine receptor A2a): > 10000 nM

CCCn1c(=O)c2[nH]c(C3CCCC3)nc2n(CCC)c1=O [1,3-DIPROPYL-8-CYCLOPENTYLXANTHINE [DPCPX]]
Ki (Adenosine receptor A1 [5]): 0.25 nM

CCOC(=O)CCN1CCN(c2ccc3c(O)cc(-c4ccccc4)nc3n2)CC1
Ki (Adenosine receptor A1 [5]): > 10000 nM
Ki (Adenosine receptor A1 [1]): > 10000 nM

CCOc1cc(-c2ccccc2)nc2c1ccc(=O)n2CC
Ki (Adenosine receptor A1 [5]): 4700 nM
Ki (Adenosine receptor A1 [1]): > 10000 nM

Cc1ccc2c(O)cc(-c3ccccc3F)nc2n1
Ratio [4]: 43
Ki (Adenosine receptor A1 [1]): 490 nM
Ki (Adenosine receptor A2a): 40 nM

Cc1ccc2c(NC3CCCCC3)cc(-c3ccccc3)nc2n1
Ki (Adenosine receptor A1 [2]): 448 nM
Ki (Adenosine receptor A1 [3]): 39 nM
Ki (Adenosine receptor A1 [1]): 560 nM

Nc1ccc2c(O)cc(-c3ccccc3)nc2n1
Ki (Adenosine receptor A1 [1]): 3400 nM

CCn1c(-c2ccccc2)cc(=O)c2ccc(C)nc21
Ki (Adenosine receptor A1 [1]): > 10000 nM

Cc1ccc2c(N3CCNCC3)cc(-c3ccccc3)nc2n1
Ki (Adenosine receptor A1 [1]): > 10000 nM

CN(C)c1ccc2c(O)cc(-c3ccccc3)nc2n1
Ki (Adenosine receptor A1 [2]): 1370 nM
Ki (Adenosine receptor A1 [3]): 6.02 nM
Ki (Adenosine receptor A1 [5]): 0.56 nM
Ki (Adenosine receptor A1 [1]): 980 nM

O=c1ccc2c(O)cc(-c3ccccc3)nc2[nH]1
Ki (Adenosine receptor A1 [2]): > 10000 nM
Ki (Adenosine receptor A1 [1]): > 10000 nM

Cc1ccc2c(N(C)C)cc(-c3ccccc3)nc2n1
Ki (Adenosine receptor A1 [1]): > 10000 nM

CCOc1ccc2c(OCC)cc(-c3ccccc3)nc2n1
Ki [6]: > 10 µM
Ratio [4]: > 34
Ki (Adenosine receptor A1 [5]): 290 nM
Ki (Adenosine receptor A1 [1]): > 10000 nM
Ki (Adenosine receptor A2a): > 10000 nM

Cc1cc(O)c2ccc(N)nc2n1
Ki (Adenosine receptor A1 [2]): > 10000 nM
Ki (Adenosine receptor A1 [3]): > 10000 nM
Ki (Adenosine receptor A1 [5]): > 10000 nM
Ki (Adenosine receptor A1 [1]): > 10000 nM
Ki (Adenosine receptor A2a): 7500 nM

Cc1ccc2c(N)cc(-c3ccccc3)nc2n1
Ki (Adenosine receptor A1 [1]): 2000 nM

Oc1cc(-c2ccccc2)nc2nc(NC3CCCCC3)ccc12
Ki (Adenosine receptor A1 [5]): 70 nM
Ki (Adenosine receptor A1 [1]): 2200 nM

COc1cc(-c2ccccc2)nc2c1ccc(=O)n2C
Ki (Adenosine receptor A1 [1]): > 10000 nM

Cn1c(=O)ccc2c(O)cc(-c3ccccc3)nc21
Ki (Adenosine receptor A1 [1]): > 10000 nM

Cc1ccc2c(N=[N+]=[N-])cc(-c3ccccc3)nc2n1
Ki (Adenosine receptor A1 [1]): > 10000 nM

Cc1ccc2c(O)cc(-c3ccc(N)cc3)nc2n1
Ki [6]: 0.5 µM
Ratio [4]: 73
Ki (Adenosine receptor A1 [5]): 6.8 nM
Ki (Adenosine receptor A1 [1]): 910 nM
Ki (Adenosine receptor A2a): 110 nM

Nc1nc2c(cnn2CCc2ccccc2)c2nc(-c3ccco3)nn12 [SCH-58261]
Ki (Adenosine receptor A1 [5]): 357 nM

Cc1ccc2c(O)ccnc2n1
Ki [6]: > 10 µM
Ratio [4]: > 1.4
Ki (Adenosine receptor A1 [5]): 7000 nM
Ki (Adenosine receptor A1 [1]): > 10000 nM
Ki (Adenosine receptor A2a): 1800 nM

CCOc1cc(-c2ccccc2)nc2nc(Br)ccc12
Ki (Adenosine receptor A1 [5]): 50 nM
Ki (Adenosine receptor A1 [1]): 1000 nM

Cc1ccc2c(NN)cc(-c3ccccc3)nc2n1
Ki (Adenosine receptor A1 [1]): > 10000 nM

Cc1ccc2c(S)cc(-c3ccccc3)nc2n1
Ki (Adenosine receptor A1 [1]): 2000 nM

Cc1ccc2c(O)cc(-c3ccccc3)nc2n1
Ratio [4]: 87
Ki (Adenosine receptor A1 [1]): 430 nM
Ki (Adenosine receptor A2a): 550 nM

Cc1ccc2c(O)cc(-c3cccc([N+](=O)[O-])c3)nc2n1
Ki (Adenosine receptor A1 [5]): 15 nM
Ki (Adenosine receptor A1 [1]): 2200 nM

CCCc1cc(O)c2ccc(C)nc2n1
Ki (Adenosine receptor A1 [2]): 1450 nM
Ki (Adenosine receptor A1 [3]): 61.5 nM
Ki (Adenosine receptor A1 [5]): 48 nM
Ki (Adenosine receptor A1 [1]): 1500 nM

CSc1cc(-c2ccccc2)nc2nc(C)ccc12
Ki [6]: > 10 µM
Ratio [4]: > 26
Ki (Adenosine receptor A1 [5]): 380 nM
Ki (Adenosine receptor A1 [1]): > 10000 nM
Ki (Adenosine receptor A2a): 210 nM

Oc1cc(-c2ccccc2)nc2nc(N3CCOCC3)ccc12
Ki [6]: > 10 µM
Ratio [4]: > 63
Ki (Adenosine receptor A1 [5]): 160 nM
Ki (Adenosine receptor A1 [1]): > 10000 nM
Ki (Adenosine receptor A2a): > 10000 nM

CCCc1cc(O)c2ccc(N)nc2n1
Ki (Adenosine receptor A1 [5]): 210 nM
Ki (Adenosine receptor A1 [1]): 4100 nM

Cc1cc(O)c2ccc(=O)[nH]c2n1
Ki [6]: > 10 µM
Ki (Adenosine receptor A1 [5]): > 10000 nM
Ki (Adenosine receptor A1 [1]): > 10000 nM
Ki (Adenosine receptor A2a): > 10000 nM

Cc1ccc2c(N)ccnc2n1
Ki [6]: > 10 µM
Ki (Adenosine receptor A1 [5]): > 10000 nM
Ki (Adenosine receptor A1 [1]): > 10000 nM
Ki (Adenosine receptor A2a): > 10000 nM

Cc1ccc2c(O)cc(-c3ccc([N+](=O)[O-])cc3)nc2n1
Ki (Adenosine receptor A1 [1]): 3100 nM

Oc1cc(-c2ccccc2)nc2ncccc12
Ki (Adenosine receptor A1 [1]): 1300 nM

Oc1cc(-c2ccccc2)nc2nc(Oc3ccccc3)ccc12
Ki (Adenosine receptor A1 [1]): > 10000 nM

Oc1cc(-c2ccccc2)nc2nc(N3CCCCC3)ccc12
Ki [6]: > 10 µM
Ratio [4]: > 1390
Ki (Adenosine receptor A1 [5]): 7.2 nM
Ki (Adenosine receptor A1 [1]): 7500 nM
Ki (Adenosine receptor A2a): > 10000 nM

CCOc1ccc2c(O)cc(-c3ccccc3)nc2n1
Ratio [4]: > 1920
Ki (Adenosine receptor A1 [1]): 2600 nM
Ki (Adenosine receptor A2a): 1500 nM

CCOc1ccc2c(=O)cc(-c3ccccc3)n(CC)c2n1
Ki [6]: > 10 µM
Ratio [4]: 208
Ki (Adenosine receptor A1 [5]): 48 nM
Ki (Adenosine receptor A1 [1]): 930 nM
Ki (Adenosine receptor A2a): 1400 nM

Oc1cc(-c2ccccc2)nc2nc(F)ccc12
Ratio [4]: 41
Ki (Adenosine receptor A1 [1]): 1400 nM
Ki (Adenosine receptor A2a): 2700 nM

COc1ccc2c(O)cc(-c3ccccc3)nc2n1
Ki (Adenosine receptor A1 [1]): 2000 nM

Oc1cc(-c2ccccc2)nc2nc(Cl)ccc12
Ki (Adenosine receptor A1 [2]): 670 nM
Ki (Adenosine receptor A1 [3]): 1.62 nM
Ki (Adenosine receptor A1 [1]): 300 nM

Reference: ChEMBL document CHEMBL1149169 (J Med Chem, 2004)
